Test results from ChEMBL document CHEMBL1156239, “Synthesis, anticonvulsant and antimicrobial activities of some new 2-acetylnaphthalene derivatives” (Bioorg Med Chem, 2010).
In brackets after ≈: the same amount, converted by molar mass. Activity calls are given as the source filed them. The rule behind the calls is not given here.

How the values were obtained:
[1] = tested on: Mus musculus; test: Anticonvulsant activity in CF1 mouse assessed as inhibition of maximal electroshock-induced seizures at 100 mg/kg, ip after 4 hrs; format: functional, organism-based; design: dose 100 mg/kg
How it was run: (§1)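 Male albino CF#1 mice (18–25.5 g), compound suspended in 0.5% methylcellulose, given ip 0.5 h or 4 h before test. Eyes treated with 0.5% tetracaine HCl in saline; corneal-type MES at 60 Hz, 50 mA for 0.2 s; protection scored as animals protected/tested.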

[2] = tested on: Mus musculus; test: Anticonvulsant activity in CF1 mouse assessed as inhibition of maximal electroshock-induced seizures at 30 mg/kg, ip after 0.5 hrs; format: functional, organism-based; design: dose 30 mg/kg; how it was run: as §1
[3] = tested on: Mus musculus; test: Neurotoxicity in CF1 mouse at 300 mg/kg, ip after 0.5 hrs by rotarod test; format: toxicity, organism-based; design: dose 300 mg/kg, route intraperitoneal; conditions: in vivo
How it was run: (§2)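 Male albino CF#1 mice (18–25.5 g) dosed ip with compound suspended in 0.5% methylcellulose, 0.5 h or 4 h before testing; neurotoxicity assessed by rotarod, scored as number toxic/number tested.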

[4] = tested on: Mus musculus; test: Anticonvulsant activity in CF1 mouse assessed as inhibition of maximal electroshock-induced seizures at 300 mg/kg, ip after 0.5 hrs; format: functional, organism-based; design: dose 300 mg/kg; how it was run: as §1
[5] = tested on: Mus musculus; test: Neurotoxicity in CF1 mouse at 30 mg/kg, ip after 0.5 hrs by rotarod test; format: toxicity, organism-based; design: dose 30 mg/kg, route intraperitoneal; conditions: in vivo; how it was run: as §2
[6] = tested on: Mus musculus; test: Neurotoxicity in CF1 mouse at 300 mg/kg, ip after 4 hrs by rotarod test; format: toxicity, organism-based; design: dose 300 mg/kg, route intraperitoneal; conditions: in vivo; how it was run: as §2
[7] = tested on: Mus musculus; test: Neurotoxicity in CF1 mouse at 30 mg/kg, ip after 4 hrs by rotarod test; format: toxicity, organism-based; design: dose 30 mg/kg, route intraperitoneal; conditions: in vivo; how it was run: as §2
[8] = tested on: Mus musculus; test: Anticonvulsant activity in CF1 mouse assessed as inhibition of maximal electroshock-induced seizures at 30 mg/kg, ip after 4 hrs; format: functional, organism-based; design: dose 30 mg/kg; how it was run: as §1
[9] = tested on: Mus musculus; test: Neurotoxicity in CF1 mouse at 100 mg/kg, ip after 4 hrs by rotarod test; format: toxicity, organism-based; design: dose 100 mg/kg, route intraperitoneal; conditions: in vivo; how it was run: as §2
[10] = tested on: Mus musculus; test: Anticonvulsant activity in CF1 mouse assessed as inhibition of maximal electroshock-induced seizures at 300 mg/kg, ip after 4 hrs; format: functional, organism-based; design: dose 300 mg/kg; how it was run: as §1
[11] = tested on: Mus musculus; test: Neurotoxicity in CF1 mouse at 100 mg/kg, ip after 0.5 hrs by rotarod test; format: toxicity, organism-based; design: dose 100 mg/kg, route intraperitoneal; conditions: in vivo; how it was run: as §2
[12] = tested on: Mus musculus; test: Anticonvulsant activity in CF1 mouse assessed as inhibition of maximal electroshock-induced seizures at 100 mg/kg, ip after 0.5 hrs; format: functional, organism-based; design: dose 100 mg/kg; how it was run: as §1
[13] = tested on: Pichia kudriavzevii; test: Antifungal activity against Candida krusei ATCC 6258 after 48 hrs by broth microdilution method; format: functional; conditions: ATCC 6258, 48 h
[14] = tested on: Staphylococcus aureus; test: Antibacterial activity against Staphylococcus aureus ATCC 25923 after 24 hrs by broth microdilution method; format: functional; conditions: ATCC 25923, 24 h
How it was run: (§3)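 Broth microdilution in Mueller Hinton broth; compound stocks in DMSO, diluted into test medium. Plates incubated at 35 °C and read visually after 24 h. MIC taken as lowest concentration preventing visible growth. Ampicillin reference.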

[15] = tested on: Escherichia coli; test: Antibacterial activity against Escherichia coli ATCC 25922 after 24 hrs by broth microdilution method; format: functional; conditions: ATCC 25922, 24 h; how it was run: as §3
[16] = tested on: Mus musculus; test: Neurotoxicity in CF1 mouse assessed as ability to grasp rotarod at 300 mg/kg, ip after 0.5 hrs by rotarod test; format: toxicity, organism-based; design: dose 300 mg/kg, route intraperitoneal; conditions: in vivo; how it was run: as §2
[17] = tested on: Candida parapsilosis; test: Antifungal activity against Candida parapsilosis ATCC 22019 after 48 hrs by broth microdilution method; format: functional; conditions: Lodderomyces parapsilosis, ATCC 22019, 48 h
[18] = tested on: Pseudomonas aeruginosa; test: Antibacterial activity against Pseudomonas aeruginosa ATCC 27853 after 24 hrs by broth microdilution method; format: functional; conditions: ATCC 27853, 24 h; how it was run: as §3
[19] = tested on: Enterococcus faecalis; test: Antibacterial activity against Enterococcus faecalis ATCC 29212 after 24 hrs by broth microdilution method; format: functional; conditions: ATCC 29212, 24 h; how it was run: as §3
[20] = tested on: Mus musculus; test: Anticonvulsant activity in CF1 mouse assessed as inhibition of maximal electroshock-induced […] seizures at 300 mg/kg, ip after 0.5 hrs; format: functional, organism-based; design: dose 300 mg/kg; how it was run: as §1
[21] = tested on: Mus musculus; test: Neurotoxicity in CF1 mouse assessed as hyperactivity at 300 mg/kg, ip after 0.5 hrs by rotarod test; format: toxicity, organism-based; design: dose 300 mg/kg, route intraperitoneal; conditions: in vivo
[22] = tested on: Mus musculus; test: Neurotoxicity in CF1 mouse assessed as mortality at 300 mg/kg, ip after 4 hrs by rotarod test; format: toxicity, organism-based; design: dose 300 mg/kg, route intraperitoneal; conditions: in vivo
How it was run: (§4)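 Male albino CF#1 mice (18–25.5 g), free access to food and water except during testing, under NINDS Anticonvulsant Screening Program procedures. Compounds were suspended in 0.5% methylcellulose and given ip. Neurotoxicity was scored by rotarod 0.5 h and 4 h after dosing, at screening doses of 30, 100 or 300 mg/kg. Results are reported as affected/tested animals.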

[23] = tested on: Mus musculus; test: Neurotoxicity in CF1 mouse assessed as ability to grasp rotarod at 300 mg/kg, ip after 4 hrs by rotarod test; format: toxicity, organism-based; design: dose 300 mg/kg, route intraperitoneal; conditions: in vivo; how it was run: as §4

Row | Structure (SMILES) | inhibition [1] | inhibition [2] | Activity [3] | inhibition [4] | Activity [5] | Activity [6] | Activity [7] | inhibition [8] | Activity [9] | inhibition [10] | Activity [11] | inhibition [12] | MIC [13] | MIC [14] | MIC [15] | MIC [17] | MIC [18] | MIC [19] | also measured
1 | CCCCC(=O)OC(C)c1ccc2ccccc2c1 (stereo unspecified) | inactive | inactive | Non-toxic | inactive | Non-toxic | Non-toxic | Non-toxic | inactive | Non-toxic | inactive | Non-toxic | inactive |  |  |  |  |  |  | 
2 | C/C(=N\CCCC(=O)O)c1ccc2ccccc2c1O | inactive | inactive | Toxic | inactive | Non-toxic | Non-toxic | Non-toxic | inactive | Non-toxic | inactive | Non-toxic | inactive |  |  |  |  |  |  | 
3 | CCCC(=O)OC(Cn1ccnc1)c1ccc2ccccc2c1 (stereo unspecified) | inactive | inactive |  |  | Non-toxic | Non-toxic | Non-toxic | inactive | Non-toxic | Active |  | Active | 256 µg/mL (≈ 830 µM) | 8 µg/mL (≈ 25.9 µM) | > 1020 µg/mL | 64 µg/mL (≈ 208 µM) | > 1020 µg/mL | 128 µg/mL (≈ 415 µM) | Activity [16]: Toxic; inhibition [20]: Active
4 | Oc1c(C(O)Cn2ccnc2)ccc2ccccc12 (stereo unspecified) | inactive | inactive |  | inactive | Non-toxic | Non-toxic | Non-toxic | inactive | Non-toxic | inactive | Non-toxic | inactive | 512 µg/mL (≈ 2010 µM) | 512 µg/mL (≈ 2010 µM) | > 1020 µg/mL | 512 µg/mL (≈ 2010 µM) | > 1020 µg/mL | 256 µg/mL (≈ 1010 µM) | 
5 | CCCCC(=O)OC(Cn1ccnc1)c1ccc2ccccc2c1 (stereo unspecified) |  | Active |  | Active | Non-toxic | Toxic | Non-toxic | inactive | Non-toxic |  | Non-toxic | Active | 128 µg/mL (≈ 397 µM) | 8 µg/mL (≈ 24.8 µM) | > 1020 µg/mL | 128 µg/mL (≈ 397 µM) | > 1020 µg/mL | 32 µg/mL (≈ 99.3 µM) | Activity [21]: Toxic; Activity [22]: Toxic; Activity [23]: Toxic
6 | CC(C)(C)OC(=O)NCCCC(=O)OC(Cn1ccnc1)c1ccc2ccccc2c1 (stereo unspecified) | inactive | inactive |  | Active | Non-toxic | Non-toxic | Non-toxic | inactive | Non-toxic | Active |  | Active | > 1020 µg/mL | 16 µg/mL (≈ 37.8 µM) | > 1020 µg/mL | > 1020 µg/mL | > 1020 µg/mL | 128 µg/mL (≈ 302 µM) | 
7 | CCCC(CCC)C(=O)OC(C)c1ccc2ccccc2c1 (stereo unspecified) | inactive | inactive | Non-toxic | inactive | Non-toxic | Non-toxic | Non-toxic | inactive | Non-toxic | inactive | Non-toxic | inactive |  |  |  |  |  |  | 
8 | O=C(Cn1ccnc1)c1ccc2ccccc2c1O | inactive | inactive |  | Active | Non-toxic | Non-toxic | Non-toxic | inactive | Non-toxic | Active | Non-toxic | inactive | 64 µg/mL (≈ 254 µM) | 64 µg/mL (≈ 254 µM) | 1020 µg/mL (≈ 4060 µM) | 32 µg/mL (≈ 127 µM) | > 1020 µg/mL | 64 µg/mL (≈ 254 µM) | 
9 | CC1(C)S[C@@H]2[C@H](NC(=O)[C@H](N)c3ccccc3)C(=O)N2[C@H]1C(=O)O [AMPICILLIN] |  |  |  |  |  |  |  |  |  |  |  |  |  | 1 µg/mL (≈ 2.86 µM) | 8 µg/mL (≈ 22.9 µM) |  |  | 2 µg/mL (≈ 5.72 µM) | 
10 | OC(Cn1cncn1)(Cn1cncn1)c1ccc(F)cc1F [FLUCONAZOLE] |  |  |  |  |  |  |  |  |  |  |  |  | 64 µg/mL (≈ 209 µM) |  |  | 8 µg/mL (≈ 26.1 µM) |  |  | 
11 | O=C(OC(Cn1ccnc1)c1ccc2ccccc2c1)c1ccc(Cl)cc1 (stereo unspecified) | inactive | inactive |  | Active | Non-toxic | Non-toxic | Non-toxic | inactive | Non-toxic | inactive | Non-toxic | inactive | 512 µg/mL (≈ 1360 µM) | 32 µg/mL (≈ 84.9 µM) | 1020 µg/mL (≈ 2720 µM) | 512 µg/mL (≈ 1360 µM) | 1020 µg/mL (≈ 2720 µM) | 128 µg/mL (≈ 340 µM) | 
12 | CC(C)CC(=O)OC(C)c1ccc2ccccc2c1 (stereo unspecified) | inactive | inactive | Non-toxic | inactive | Non-toxic | Non-toxic | Non-toxic | inactive | Non-toxic | inactive | Non-toxic | inactive |  |  |  |  |  |  | 
13 | CC(OC(=O)CCCNC(=O)OC(C)(C)C)c1ccc2ccccc2c1 (stereo unspecified) | inactive | inactive | Non-toxic | inactive | Non-toxic | Non-toxic | Non-toxic | inactive | Non-toxic | inactive |  | inactive |  |  |  |  |  |  | 
